Results taken from ChEMBL document CHEMBL1909563, “Anti-inflammatory triterpenoid saponins from the stem bark of Kalopanax pictus” (J Nat Prod, 2011).
Activity calls are given as the source filed them. No cut-off for these calls is given here.

Legend:
Format in all cases: cell-based
HepG2 [1] = experiment: Inhibition of NF-kappaB-induced iNOS mRNA expression in TNF-alpha-stimulated human HepG2 cells after 1 hr by RT-PCR analysis
Procedure, shortened: (§1)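 HepG2 cells stimulated with TNFα alone or with compound at 0.1, 1 and 10 μM; COX-2 and iNOS mRNA measured against β-actin housekeeping control. Mean ± SD (n = 6); significance versus TNFα-stimulated cells by Dunnett's multiple comparison test (p < 0.05, p < 0.01).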

[2] = Inhibition of TNF-alpha-induced NFkappaB activation in human HepG2 cells after 1 hr by luciferase reporter assay; details: HepG2, 1 h
Procedure, shortened: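 HepG2 cells seeded at 1.5 × 10^5 per well, grown 24 h, then transiently transfected with NF-kB-responsive firefly luciferase reporter (minimal CMV promoter, tandem NF-kB response elements). Pretreated 1 h with DMSO vehicle or compound, then 10 ng/mL TNFα for 1 h; cells lysed, luciferin added, luminescence read.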

HepG2 [3] = experiment: Cytotoxicity against human HepG2 cells by MTT assay
HepG2 [4] = experiment: Inhibition of NF-kappaB-induced COX2 mRNA expression in TNF-alpha-stimulated human HepG2 cells after 1 hr by RT-PCR analysis; procedure, shortened: as §1
HepG2 [5] = experiment: Inhibition of NF-kappaB-induced iNOS mRNA expression in TNF-alpha-stimulated human HepG2 cells at 0.1 to 10 uM after 1 hr by RT-PCR analysis; procedure, shortened: as §1
HepG2 [6] = experiment: Inhibition of NF-kappaB-induced COX2 mRNA expression in TNF-alpha-stimulated human HepG2 cells at 0.1 to 10 uM after 1 hr by RT-PCR analysis; procedure, shortened: as §1

IC50 [2]	Compound	inhibition (HepG2 [1])	Activity (HepG2 [3])	inhibition (HepG2 [4])	inhibition (HepG2 [5])	inhibition (HepG2 [6])
6.2 µM	CC1(C)CC[C@]2(C(=O)O[C@@H]3O[C@H](CO[C@@H]4O[C@H](CO)[C@@H](O)[C@H](O)[C@H]4O)[C@@H](O)[C@H](O)[C@H]3O)CC[C@]3(C)C(=CC[C@@H]4[C@@]5(C)CC[C@H](O)[C@@](C)(CO)[C@@H]5CC[C@]43C)[C@@H]2C1 [DIPSACUSSAPONIN A]	Dose-dependent effect	Non-toxic	Dose-dependent effect		
> 20 µM	CC1(C)CC[C@]2(C(=O)O)CC[C@]3(C)C(=CC[C@@H]4[C@@]5(C)CC[C@H](O)[C@@](C)(CO)[C@@H]5CC[C@]43C)[C@@H]2C1 [HEDERAGENIN]				inactive	inactive
0.8 µM	C[C@@H]1O[C@@H](O[C@H]2[C@H](O[C@H]3CC[C@@]4(C)[C@@H](CC[C@]5(C)[C@@H]4CC=C4[C@@H]6CC(C)(C)CC[C@]6(C(=O)O[C@@H]6O[C@H](CO[C@@H]7O[C@H](CO)[C@@H](O[C@@H]8O[C@@H](C)[C@H](O)[C@@H](O)[C@H]8O)[C@H](O)[C@H]7O)[C@@H](O)[C@H](O)[C@H]6O)CC[C@]45C)[C@]3(C)CO)OC[C@H](O)[C@@H]2O)[C@H](O)[C@H](O)[C@H]1O [KALOPANAXSAPONIN B]	Dose-dependent effect	Non-toxic	Dose-dependent effect		
3.9 µM	C[C@@H]1O[C@@H](O[C@H]2[C@H](O[C@H]3CC[C@@]4(C)[C@@H](CC[C@]5(C)[C@@H]4CC=C4[C@@H]6CC(C)(C)CC[C@]6(C(=O)O[C@@H]6O[C@H](CO[C@@H]7O[C@H](CO)[C@@H](O[C@@H]8O[C@@H](C)[C@H](O)[C@@H](O)[C@H]8O)[C@H](O)[C@H]7O)[C@@H](O)[C@H](O)[C@H]6O)CC[C@]45C)[C@]3(C)CO)OC[C@H](O)[C@@H]2O[C@@H]2O[C@H](CO)[C@@H](O)[C@H](O)[C@H]2O)[C@H](O)[C@H](O)[C@H]1O [KALOPANAXSAPONIN C]	Dose-dependent effect	Non-toxic	Dose-dependent effect		
> 20 µM	C[C@@]1(CO)CC[C@]2(C(=O)O)CC[C@]3(C)C(=CC[C@@H]4[C@@]5(C)CC[C@H](O)[C@@](C)(CO)[C@@H]5CC[C@]43C)[C@@H]2C1 [NIPPONOGENIN E]					
0.6 µM	C[C@@H]1O[C@@H](O[C@H]2[C@H](O)[C@@H](O)[C@H](OC[C@H]3O[C@@H](OC(=O)[C@]45CCC(C)(C)C[C@H]4C4=CC[C@@H]6[C@@]7(C)CC[C@H](O[C@@H]8OC[C@H](O)[C@H](O)[C@H]8O[C@@H]8O[C@@H](C)[C@H](O)[C@@H](O[C@@H]9OC[C@@H](O)[C@H](O)[C@H]9O)[C@H]8O)[C@@](C)(CO)[C@@H]7CC[C@@]6(C)[C@]4(C)CC5)[C@H](O)[C@@H](O)[C@@H]3O)O[C@@H]2CO)[C@H](O)[C@H](O)[C@H]1O [SIEBOLDIANOSIDE A]	Dose-dependent effect	Non-toxic	Dose-dependent effect		

More lines, now with the values behind:

Compound	IC50 [2]	inhibition (HepG2 [1])	Activity (HepG2 [3])	inhibition (HepG2 [4])	inhibition (HepG2 [5])	inhibition (HepG2 [6])
C[C@@]1(CO)CC[C@]2(C(=O)O)[C@H](O)C[C@]3(C)C(=CC[C@@H]4[C@@]5(C)CCC(=O)[C@@](C)(CO)[C@@H]5CC[C@]43C)[C@@H]2C1	6.5 µM	Dose-dependent effect	Non-toxic	Dose-dependent effect		
COC(=O)CC[C@]1(C)[C@H]2CC=C3[C@@H]4C[C@](C)(CO)CC[C@]4(C(=O)O)CC[C@@]3(C)[C@]2(C)CC[C@H]1C(C)(O)CO (some centres not stated)	9.4 µM	Dose-dependent effect	Non-toxic	Dose-dependent effect		
CC1(C)CC[C@]2(C(=O)O[C@@H]3O[C@H](CO)[C@@H](O)[C@H](O)[C@H]3O)CC[C@]3(C)C(=CC[C@@H]4[C@@]5(C)CC[C@H](O)[C@@](C)(CO)[C@@H]5[C@H](O)C[C@]43C)[C@@H]2C1	16.4 µM	Dose-dependent effect	Non-toxic	Dose-dependent effect		
CC(=O)O[C@@H]1[C@@H](OC(C)=O)[C@H](O[C@H]2CC[C@@]3(C)[C@@H](CC[C@]4(C)[C@@H]3CC=C3[C@@H]5CC(C)(C)CC[C@]5(C(=O)O[C@@H]5O[C@H](CO[C@@H]6O[C@H](CO)[C@@H](O[C@@H]7O[C@@H](C)[C@H](O)[C@@H](O)[C@H]7O)[C@H](O)[C@H]6O)[C@@H](O)[C@H](O)[C@H]5O)CC[C@]34C)[C@]2(C)CO)OC[C@@H]1O	8.9 µM	Dose-dependent effect	Non-toxic	Dose-dependent effect		
CC(=O)O[C@@H]1[C@@H](O)[C@H](O[C@H]2CC[C@@]3(C)[C@@H](CC[C@]4(C)[C@@H]3CC=C3[C@@H]5CC(C)(C)CC[C@]5(C(=O)O[C@@H]5O[C@H](CO[C@@H]6O[C@H](CO)[C@@H](O[C@@H]7O[C@@H](C)[C@H](O)[C@@H](O)[C@H]7O)[C@H](O)[C@H]6O)[C@@H](O)[C@H](O)[C@H]5O)CC[C@]34C)[C@]2(C)CO)OC[C@@H]1OC(C)=O	9.3 µM	Dose-dependent effect	Non-toxic	Dose-dependent effect		
CC1(C)CC[C@]2(C(=O)O)CC[C@]3(C)C(=CC[C@@H]4[C@@]5(C)CC[C@H](O)[C@@](C)(CO)[C@@H]5[C@H](O)C[C@]43C)[C@@H]2C1	1.4 µM	Dose-dependent effect	Non-toxic	Dose-dependent effect		
CC1(C)CC[C@]2(C(=O)O[C@@H]3O[C@H](CO)[C@@H](O)[C@H](O)[C@H]3O)CC[C@]3(C)C(=CC[C@@H]4[C@@]5(C)CC[C@H](O)[C@@](C)(CO)[C@@H]5CC[C@]43C)[C@@H]2C1	9.1 µM	Dose-dependent effect	Non-toxic	Dose-dependent effect		
C[C@@H]1O[C@@H](O[C@H]2[C@H](O[C@H]3CC[C@@]4(C)[C@@H](CC[C@]5(C)[C@@H]4CC=C4[C@@H]6CC(C)(C)CC[C@]6(C(=O)O)CC[C@]45C)[C@]3(C)CO)OC[C@H](O)[C@@H]2O)[C@H](O)[C@H](O)[C@H]1O [ALPHA-HEDERIN]	5.5 µM	Dose-dependent effect	Non-toxic	Dose-dependent effect		
C[C@@H]1O[C@@H](O[C@H]2[C@H](O)[C@@H](O)[C@H](OC[C@H]3O[C@@H](OC(=O)[C@]45CCC(C)(C)C[C@H]4C4=CC[C@@H]6[C@@]7(C)CC[C@H](O[C@@H]8OC[C@H](O)[C@H](O)[C@H]8O)[C@@](C)(CO)[C@@H]7CC[C@@]6(C)[C@]4(C)CC5)[C@H](O)[C@@H](O)[C@@H]3O)O[C@@H]2CO)[C@H](O)[C@H](O)[C@H]1O [CAULOSIDE D]	9.2 µM	Dose-dependent effect	Non-toxic	Dose-dependent effect		
O=C(O)c1cc(/N=N/c2ccc(S(=O)(=O)Nc3ccccn3)cc2)ccc1O [SULFASALAZINE]	0.9 µM					
